Data on 13 compounds can be found in ChEMBL document CHEMBL1136151, “Suzuki cross-coupling approaches to the synthesis of bioactive 3-substituted and 5-substituted-4-methoxy-6-methyl-2-pyrones” (Bioorg Med Chem Lett, 2003).

What all share (type): functional
In assay [1] the test system is Schizosaccharomyces pombe. The experiment in a line: Antimicrobial activity against Schizosaccharomyces pombe was determined after 48 hours of incubation. Put shortly: (§1)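 Disk diffusion on yeast plates: cellulose disks carrying test compound, with an EtOH control. Incubation 48 h. The inhibition zone radius is recorded in mm.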
Assay [2] relates to Botrytis cinerea. Kind of assay: Percent growth of Botrytis cinerea after 72 hours of incubation. Details: concentration or dose not given beside the values. The essentials: (§2)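 Fungal plate assay: pyrone dissolved in absolute EtOH at 10mg/mL and pipetted 2 cm offset from the centre of the plate containing the organism. EtOH alone served as control. Growth is recorded as percentage of the organism after 72 h and after 7 days of incubation.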

Another assay has as its system Candida albicans. Kind of assay: Antimicrobial activity against Candida albicans was determined after 48 hours of incubation. The essentials: as §1
For another assay, the system named is Staphylococcus aureus. Kind of assay: Antimicrobial activity against Staphylococcus aureus was determined after 96 hours of incubation. Put shortly:
(§3)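 Disk diffusion: cellulose disks loaded with test compound and placed on bacterial plates, with an EtOH control disk. Incubation 96 h. Read-out is the radius (mm) of the inhibition zone.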

A further assay relates to Saccharomyces cerevisiae. The experiment in a line: Antimicrobial activity against Saccharomyces cerevisiae was determined after 48 hours of incubation. The essentials: as §1
The subject of assay [3] is Thanatephorus cucumeris. The experiment in a line: Percent growth of Rhizoctonia solani after 7 days of incubation. Details: concentration or dose not given beside the values. The essentials: as §2
The test system of assay [4] is Fusarium oxysporum. Kind of assay: Percent growth of Fusarium oxysporum after 7 days of incubation. The arrangement: concentration or dose not given beside the values. Put shortly: as §2
The subject of assay [5] is Fusarium oxysporum. Kind of assay: Percent growth of Fusarium oxysporum after 72 hours of incubation. The arrangement: concentration or dose not given beside the values. The essentials: as §2
The test system of assay [6] is Botrytis cinerea. The experiment in a line: Percent growth of Botrytis cinerea after 7 days of incubation. The arrangement: concentration or dose not given beside the values. Put shortly: as §2
Assay [7] has as its system Aspergillus niger. The experiment in a line: Percent growth of Aspergillus niger after 72 hours of incubation. Details: concentration or dose not given beside the values. The essentials: as §2
Assay [8] relates to Thanatephorus cucumeris. The experiment in a line: Percent growth of Rhizoctonia solani after 72 hours of incubation. Details: concentration or dose not given beside the values. The essentials: as §2
The subject of another assay is Bacillus subtilis. Kind of assay: Antimicrobial activity against Bacillus subtilis was determined after 96 hours of incubation. The essentials:
as §3

Another assay concerns Escherichia coli. The experiment in a line: Antimicrobial activity against Escherichia coli was determined after 96 hours of incubation. Put shortly:
as §3

Assay [9] concerns Globisporangium ultimum. Kind of assay: Percent growth of Pythium ultimum after 7 days of incubation. The arrangement: concentration or dose not given beside the values. The essentials:
as §2

For assay [10], the system named is Globisporangium ultimum. Kind of assay: Percent growth of Pythium ultimum after 72 hours of incubation. Details: concentration or dose not given beside the values. Put shortly:
as §2

In assay [11] the test system is Aspergillus niger. Kind of assay: Percent growth of Aspergillus niger after 7 days of incubation. The arrangement: concentration or dose not given beside the values. The essentials: as §2

As for `CCC/C=C/c1cc(C)oc(=O)c1`, the Activity in assay [1] is 28 mm; in the assay with Candida albicans, 16 mm; in the assay with Staphylococcus aureus, 20 mm; with Saccharomyces cerevisiae, 0 mm; in the assay with Bacillus subtilis it was 16 mm; with Escherichia coli, 19 mm. Moreover, the Growth was 47% in the assay on Botrytis cinerea [2]; 100% in the assay on Thanatephorus cucumeris [3]; 45% with Fusarium oxysporum [4]; 5% in the assay on Fusarium oxysporum [5]; 100% in the assay on Botrytis cinerea [6]; more than 95% in the assay with Aspergillus niger [7]. Moreover, the Growth turned out to be 49% with Thanatephorus cucumeris [8], 100% in the assay on Globisporangium ultimum [9], 100% in the assay with Globisporangium ultimum [10] and 100% with Aspergillus niger [11].

Take `CCCCCC/C=C/c1cc(C)oc(=O)c1`: the Activity in [1] was 29 mm; in the assay on Candida albicans it was 20 mm; in the assay with Staphylococcus aureus, 18 mm; in the assay with Saccharomyces cerevisiae it was 0 mm; in the assay on Bacillus subtilis it was 18 mm; in the assay on Escherichia coli it was 20 mm. In addition, the Growth in the assay on Botrytis cinerea [2] turned out to be 42%; in the assay with Thanatephorus cucumeris [3], 100%; with Fusarium oxysporum [4], 30%; in the assay on Fusarium oxysporum [5] it was 5%; in the assay with Botrytis cinerea [6], 100%; in the assay on Aspergillus niger [7], 89%. The Growth in the assay on Thanatephorus cucumeris [8] is 44%; with Globisporangium ultimum [9], 100%; in the assay with Globisporangium ultimum [10] it was 100%; with Aspergillus niger [11], 94%.

With `COc1ccc(-c2c(OC)cc(=O)oc2C)cc1`, the Activity in assay [1] stood at 18 mm; with Candida albicans it was 11 mm; in the assay with Staphylococcus aureus, 13 mm; in the assay on Saccharomyces cerevisiae, 0 mm; with Bacillus subtilis it was 14 mm; in the assay on Escherichia coli, 5 mm. Besides, the Growth was 53% in the assay with Botrytis cinerea [2]; 100% with Thanatephorus cucumeris [3]; 61% in the assay with Fusarium oxysporum [4]; 11% with Fusarium oxysporum [5]; 100% in the assay on Botrytis cinerea [6]; 85% with Aspergillus niger [7]. For the same compound, the figures for the Growth in the assay on Thanatephorus cucumeris [8] and with Aspergillus niger [11] were 69% and 90%, respectively.

Take `COc1cc(=O)oc(C)c1-c1ccccc1`: the Activity in assay [1] was determined as 0 mm; with Candida albicans it was 0 mm; in the assay on Staphylococcus aureus, 0 mm; with Saccharomyces cerevisiae it was 0 mm; in the assay on Bacillus subtilis, 6 mm; in the assay on Escherichia coli it was 6 mm. The Growth came to 47% in the assay with Botrytis cinerea [2]; 100% with Thanatephorus cucumeris [3]; 51% with Fusarium oxysporum [4]; 12% in the assay with Fusarium oxysporum [5]; 100% in the assay with Botrytis cinerea [6]; 71% with Aspergillus niger [7]. Moreover, the Growth with Thanatephorus cucumeris [8] is given as 67%; with Aspergillus niger [11], more than 90%.

As for `COc1cc(C)oc(=O)c1-c1ccc(C)cc1`, the Activity amounted to 0 mm in [1]; 0 mm in the assay with Candida albicans; 0 mm in the assay with Staphylococcus aureus; 0 mm with Saccharomyces cerevisiae; 16 mm in the assay on Bacillus subtilis; 20 mm in the assay on Escherichia coli. The Growth in the assay with Botrytis cinerea [2] was 58%; in the assay with Thanatephorus cucumeris [3] it was 100%; in the assay on Fusarium oxysporum [4], 60%; in the assay on Fusarium oxysporum [5] it was 11%; in the assay on Botrytis cinerea [6], 100%; with Aspergillus niger [7] it was more than 95%. For the same compound, the Growth turned out to be 55% with Thanatephorus cucumeris [8], 100% in the assay with Globisporangium ultimum [9], 100% in the assay on Globisporangium ultimum [10] and 100% in the assay on Aspergillus niger [11].

Consider `COc1ccc(-c2c(OC)cc(C)oc2=O)cc1`, for which the Activity (in [1]; in the assay with Candida albicans; in the assay with Staphylococcus aureus; in the assay on Saccharomyces cerevisiae; in the assay with Bacillus subtilis; in the assay on Escherichia coli) was 0 mm throughout. The Growth in the assay on Botrytis cinerea [2] was found to be 62%; in the assay with Thanatephorus cucumeris [3] it was 100%; in the assay with Fusarium oxysporum [4], 60%; with Fusarium oxysporum [5] it was 7%; with Botrytis cinerea [6], 100%; in the assay with Aspergillus niger [7], 70%. For the same compound, the Growth was 81% in the assay with Thanatephorus cucumeris [8], 100% in the assay with Globisporangium ultimum [9], 100% with Globisporangium ultimum [10] and 82% in the assay with Aspergillus niger [11].

In the case of `COc1cc(C)oc(=O)c1/C=C/c1ccccc1`, the Activity (in [1]; in the assay with Candida albicans; in the assay with Staphylococcus aureus; in the assay with Saccharomyces cerevisiae; in the assay on Bacillus subtilis; in the assay on Escherichia coli) was 0 mm throughout. The Growth is reported as 58% in the assay on Botrytis cinerea [2]; 100% with Thanatephorus cucumeris [3]; 60% with Fusarium oxysporum [4]; 11% in the assay with Fusarium oxysporum [5]; 100% in the assay with Botrytis cinerea [6]; more than 95% with Aspergillus niger [7]. The Growth is on record as 92% with Thanatephorus cucumeris [8], 100% in the assay with Globisporangium ultimum [9], 100% in the assay with Globisporangium ultimum [10] and 100% with Aspergillus niger [11].

Regarding `Cc1cc(/C=C/c2ccccc2)cc(=O)o1`, the Activity in assay [1] was 18 mm; in the assay on Candida albicans, 0 mm; with Staphylococcus aureus, 0 mm; in the assay on Saccharomyces cerevisiae, 0 mm; in the assay on Bacillus subtilis, 18 mm; in the assay with Escherichia coli it was 17 mm. Besides, the Growth worked out at 59% in the assay on Botrytis cinerea [2]; 100% with Thanatephorus cucumeris [3]; 100% in the assay with Botrytis cinerea [6]; 100% in the assay with Aspergillus niger [7]; 47% in the assay on Thanatephorus cucumeris [8]; 100% in the assay on Globisporangium ultimum [9]. The Growth in the assay with Globisporangium ultimum [10] and with Aspergillus niger [11] was 100% each time.

Regarding `COc1cc(C)oc(=O)c1-c1ccc(C=O)cc1`, the Activity was 0 mm in assay [1]; 0 mm in the assay on Candida albicans; 0 mm in the assay on Staphylococcus aureus; 0 mm with Saccharomyces cerevisiae; 6 mm with Bacillus subtilis; 6 mm in the assay with Escherichia coli. Besides, the Growth worked out at 65% with Botrytis cinerea [2]; 100% with Thanatephorus cucumeris [3]; 60% in the assay with Fusarium oxysporum [4]; 11% in the assay on Fusarium oxysporum [5]; 100% in the assay on Botrytis cinerea [6]; 83% in the assay with Aspergillus niger [7]. The Growth in the assay on Thanatephorus cucumeris [8] is 79%; in the assay with Globisporangium ultimum [9] it was 100%; in the assay on Globisporangium ultimum [10], 100%; with Aspergillus niger [11], more than 95%.

On to `COc1cc(=O)oc(C)c1/C=C/c1ccccc1`, for which the Activity in assay [1] was determined as 0 mm; with Candida albicans it was 0 mm; in the assay with Staphylococcus aureus, 0 mm; with Saccharomyces cerevisiae, 0 mm; with Bacillus subtilis, 6 mm; with Escherichia coli, 6 mm. Moreover, the Growth with Botrytis cinerea [2] is on record as 47%; in the assay on Thanatephorus cucumeris [3] it was 100%; with Fusarium oxysporum [4], 51%; in the assay on Fusarium oxysporum [5], 12%; in the assay with Botrytis cinerea [6], 100%; in the assay on Aspergillus niger [7], 71%. The Growth in the assay on Thanatephorus cucumeris [8] is listed as 67%; with Aspergillus niger [11] it was 90%.

Regarding `COc1cc(C)oc(=O)c1-c1cccc([N+](=O)[O-])c1`, the Activity came to 0 mm in assay [1]; 0 mm with Candida albicans; 0 mm in the assay with Staphylococcus aureus; 0 mm in the assay on Saccharomyces cerevisiae; 6 mm in the assay on Bacillus subtilis; 0 mm in the assay with Escherichia coli. For the same compound, the Growth in the assay with Thanatephorus cucumeris [3] was 100%; with Fusarium oxysporum [4], 60%; in the assay on Fusarium oxysporum [5], 12%; in the assay with Botrytis cinerea [6], 100%; in the assay on Aspergillus niger [7], 100%; in the assay on Globisporangium ultimum [9] it was 100%. Also, the Growth with Globisporangium ultimum [10] and in the assay on Aspergillus niger [11] was 100% each time.

As for `COc1cc(C)oc(=O)c1-c1ccccc1`, the Activity came to 0 mm in assay [1]; 0 mm with Candida albicans; 0 mm in the assay with Staphylococcus aureus; 0 mm with Saccharomyces cerevisiae; 6 mm in the assay on Bacillus subtilis; 0 mm in the assay with Escherichia coli. Also, the Growth with Botrytis cinerea [2] was 63%; in the assay on Thanatephorus cucumeris [3] it was 100%; in the assay with Fusarium oxysporum [4] it was 60%; in the assay on Fusarium oxysporum [5] it was 7.4%; with Botrytis cinerea [6] it was 100%; in the assay on Aspergillus niger [7], more than 95%. The Growth with Thanatephorus cucumeris [8] is 75%; in the assay on Globisporangium ultimum [9], 100%; with Globisporangium ultimum [10], 100%; with Aspergillus niger [11] it was 100%.

For the compound `COc1cc(C)oc(=O)c1-c1ccc(Cl)cc1`, the Activity is 0 mm in assay [1]; 0 mm with Candida albicans; 0 mm in the assay on Staphylococcus aureus; 30 mm in the assay on Saccharomyces cerevisiae; 17 mm in the assay with Bacillus subtilis; 18 mm in the assay with Escherichia coli. Moreover, the Growth with Botrytis cinerea [2] was 58%; with Thanatephorus cucumeris [3], 100%; with Fusarium oxysporum [4], 60%; in the assay with Fusarium oxysporum [5] it was 8%; in the assay with Botrytis cinerea [6], 100%; in the assay on Aspergillus niger [7], more than 95%. Besides, the Growth in the assay with Thanatephorus cucumeris [8] came to 51%; in the assay on Globisporangium ultimum [9] it was 100%; in the assay on Globisporangium ultimum [10], 100%; with Aspergillus niger [11] it was 95%.
